Data set [1] deals with Rattus norvegicus. Description: Dose normalized AUC in rat at 1 mg/kg, po. The format is ADME, organism-based. Particulars: in vivo. On the set-up: dose 1 mg/kg, route oral. Summed up:
(§1)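 Rats dosed at 1 mg/kg iv (n = 2) or 1 mg/kg po (n = 3), formulated at 1 mg/mL in PEG 200:water (70:30). Blood concentrations measured by LC/MS/MS after protein precipitation with acetonitrile.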

Data set [2] deals with Rattus norvegicus. The data set can be described thus: Dose normalized AUC in rat at 1 mg/kg, iv. The format is ADME, organism-based. Details: dose 1 mg/kg, route intravenous. Particulars: in vivo. The gist of the method: as §1
Data set [3] is described as follows: Cmax in rat at 1 mg/kg, iv and 1 mg/lg, po. Type of data set: ADME, organism-based. On the set-up: dose 1 mg/kg, route oral. The conditions noted are these: in vivo. The gist of the method: as §1
Data set [4] in a line: Half life in rat at 1 mg/kg, iv and 1 mg/lg, po. The format is ADME, organism-based. On the set-up: dose 1 mg/kg, route oral. Particulars: in vivo. Summed up: as §1
Data set [5] relates to Rattus norvegicus. The data set can be described thus: Volume of distribution at steady state in rat at 1 mg/kg, iv and 1 mg/lg, po. Particulars: in vivo. On the set-up: dose 1 mg/kg, route oral. Type of data set: ADME, organism-based. The gist of the method:
as §1

Data set [6] in a line: Oral bioavailability in rat at 1 mg/kg. The conditions noted are these: in vivo. Type of data set: ADME, organism-based. The gist of the method: as §1
In data set [7] the target is T1, Mineralocorticoid receptor (Homo sapiens, UniProt P08235).
T1 sequence (P08235 whole entry): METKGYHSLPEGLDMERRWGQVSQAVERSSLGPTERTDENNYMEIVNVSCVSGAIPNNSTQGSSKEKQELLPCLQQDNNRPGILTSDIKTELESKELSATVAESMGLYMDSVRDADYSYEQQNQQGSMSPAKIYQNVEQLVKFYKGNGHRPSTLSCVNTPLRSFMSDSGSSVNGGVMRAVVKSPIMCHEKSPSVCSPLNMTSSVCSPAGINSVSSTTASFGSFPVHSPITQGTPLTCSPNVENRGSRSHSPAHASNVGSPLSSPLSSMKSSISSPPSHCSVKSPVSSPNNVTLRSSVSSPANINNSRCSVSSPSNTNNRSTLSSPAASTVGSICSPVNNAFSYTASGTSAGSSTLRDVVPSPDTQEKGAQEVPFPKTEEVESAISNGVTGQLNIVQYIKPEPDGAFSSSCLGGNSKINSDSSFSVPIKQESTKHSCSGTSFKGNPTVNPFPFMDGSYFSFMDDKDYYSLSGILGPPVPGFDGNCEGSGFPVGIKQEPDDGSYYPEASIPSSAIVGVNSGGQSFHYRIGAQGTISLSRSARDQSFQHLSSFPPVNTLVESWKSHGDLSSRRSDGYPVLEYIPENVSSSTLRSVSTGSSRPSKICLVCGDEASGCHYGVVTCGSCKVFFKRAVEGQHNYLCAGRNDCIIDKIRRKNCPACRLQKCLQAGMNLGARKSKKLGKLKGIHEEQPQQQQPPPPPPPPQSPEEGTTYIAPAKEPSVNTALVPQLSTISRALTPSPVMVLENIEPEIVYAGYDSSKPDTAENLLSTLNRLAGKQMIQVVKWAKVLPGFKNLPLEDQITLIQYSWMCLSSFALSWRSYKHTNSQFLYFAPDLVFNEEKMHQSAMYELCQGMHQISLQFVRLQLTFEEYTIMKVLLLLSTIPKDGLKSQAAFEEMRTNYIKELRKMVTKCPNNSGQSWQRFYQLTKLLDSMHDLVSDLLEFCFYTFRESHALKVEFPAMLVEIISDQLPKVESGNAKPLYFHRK
The data set can be described thus: Antagonist activity at human mineralocorticoid receptor assessed as inhibition of binding to coactivator peptide by NH Pro assay.

Data set [8] addresses T2, Estrogen receptor (Homo sapiens, UniProt P03372).
T2 sequence (P03372 whole entry): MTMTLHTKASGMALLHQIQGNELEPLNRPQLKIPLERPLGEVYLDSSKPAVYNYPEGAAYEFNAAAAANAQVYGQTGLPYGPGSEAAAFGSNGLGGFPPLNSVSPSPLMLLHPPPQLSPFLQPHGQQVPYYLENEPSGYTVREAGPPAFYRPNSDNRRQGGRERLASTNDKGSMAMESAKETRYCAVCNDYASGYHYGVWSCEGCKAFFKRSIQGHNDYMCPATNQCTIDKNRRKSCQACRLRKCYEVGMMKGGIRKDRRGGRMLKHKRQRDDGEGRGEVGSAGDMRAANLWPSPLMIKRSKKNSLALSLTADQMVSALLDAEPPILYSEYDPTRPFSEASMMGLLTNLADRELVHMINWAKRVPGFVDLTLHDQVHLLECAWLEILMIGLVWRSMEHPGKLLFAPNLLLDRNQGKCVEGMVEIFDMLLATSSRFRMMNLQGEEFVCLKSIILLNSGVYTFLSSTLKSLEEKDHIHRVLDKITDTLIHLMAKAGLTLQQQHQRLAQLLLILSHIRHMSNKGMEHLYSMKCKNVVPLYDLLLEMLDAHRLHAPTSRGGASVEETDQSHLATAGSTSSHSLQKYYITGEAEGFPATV
Description: Antagonist activity at estrogen receptor alpha (unknown origin) by NH Pro assay.

Data set [9] addresses T2, Estrogen receptor. The data set can be described thus: Agonist activity at estrogen receptor alpha (unknown origin) by NH Pro assay.
Data set [10] deals with T3, Glucocorticoid receptor (Homo sapiens, UniProt P04150).
T3 sequence (P04150 whole entry): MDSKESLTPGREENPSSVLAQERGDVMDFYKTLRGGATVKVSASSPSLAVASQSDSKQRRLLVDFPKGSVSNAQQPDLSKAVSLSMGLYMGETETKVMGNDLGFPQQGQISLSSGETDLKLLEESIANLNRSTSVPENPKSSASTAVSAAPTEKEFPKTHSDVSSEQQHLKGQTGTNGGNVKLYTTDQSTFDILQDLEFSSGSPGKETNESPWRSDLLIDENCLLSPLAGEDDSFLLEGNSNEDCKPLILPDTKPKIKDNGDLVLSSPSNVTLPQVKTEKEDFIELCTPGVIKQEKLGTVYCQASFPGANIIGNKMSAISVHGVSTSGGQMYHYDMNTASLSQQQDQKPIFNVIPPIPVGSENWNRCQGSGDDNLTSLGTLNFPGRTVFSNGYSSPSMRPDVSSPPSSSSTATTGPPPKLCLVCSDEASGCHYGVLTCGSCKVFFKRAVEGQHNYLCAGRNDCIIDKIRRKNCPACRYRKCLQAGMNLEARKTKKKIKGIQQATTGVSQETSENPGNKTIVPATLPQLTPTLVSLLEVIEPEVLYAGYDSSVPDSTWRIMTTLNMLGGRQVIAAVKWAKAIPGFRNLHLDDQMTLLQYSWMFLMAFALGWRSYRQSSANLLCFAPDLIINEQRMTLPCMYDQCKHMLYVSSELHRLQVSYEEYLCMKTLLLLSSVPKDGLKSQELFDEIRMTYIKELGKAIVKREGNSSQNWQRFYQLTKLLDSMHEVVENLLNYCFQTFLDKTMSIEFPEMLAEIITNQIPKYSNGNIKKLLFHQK
The data set can be described thus: Agonist activity at glucocorticoid receptor (unknown origin) by NH Pro assay.

Data set [11] has as its target T3, Glucocorticoid receptor. The data set can be described thus: Antagonist activity at glucocorticoid receptor (unknown origin) by NH Pro assay.

Data on 9 molecules can be found in ChEMBL document CHEMBL2407028, “Discovery of novel oxazolidinedione derivatives as potent and selective mineralocorticoid receptor antagonists” (Bioorg Med Chem Lett, 2013).

As usually defined, the Cmax is the peak of the concentration-time curve. What is called half-life is how long it takes for the measured level to halve. A lower half-life goes with rapid decline. The term bioavailability denotes the share of a dose that reaches the circulation, judged against a reference dose that is usually intravenous. Broadly, the IC50 is the midpoint of a concentration-inhibition curve. What is called EC50 is the concentration that produces a half-maximal response.

Bounds are passed on as bounds.

For `COc1cc(CNC(=O)[C@@]2(Cc3ccccc3)OC(=O)N([C@H](C)c3ccccc3)C2=O)cc(OC)c1`, the AUC/dose with Rattus norvegicus [1] was 0.05 µM·kg·h/mg; with Rattus norvegicus [2], 0.75 µM·kg·h/mg. Moreover, the maximum concentration (Cmax) in data set [3] came out at 60 nM. The molecule also gave a half-life in data set [4] of 1.2 h. Further, in the data set on Rattus norvegicus [5], the Vdss stood at 2.8 L/kg. Moreover, the bioavailability in data set [6] worked out at 7%. Moreover, in data set [7], the IC50 was found to be 54 nM.

For `CC(=O)S[C@@H]1CC2=CC(=O)CC[C@]2(C)[C@H]2CC[C@@]3(C)[C@@H](CC[C@@]34CCC(=O)O4)[C@H]12` [SPIRONOLACTONE], the IC50 is > 20000 nM against Estrogen receptor [8] and 4100 nM against Glucocorticoid receptor [11]. For the same molecule, the EC50 at Estrogen receptor [9] and on Glucocorticoid receptor [10] was > 20000 nM each time.

For `C[C@H](c1ccccc1)N1C(=O)O[C@](Cc2ccccc2)(C(=O)N[C@H]2C[C@H](c3ccccc3)C2)C1=O`, the half-inhibitory concentration (IC50) in data set [7] was 190 nM.

With `C[C@H](c1ccccc1)N1C(=O)O[C@](Cc2ccccc2)(C(=O)NC2CCC2)C1=O`, the IC50 in data set [7] was determined as 1200 nM.

As to `C[C@H](c1ccccc1)N1C(=O)O[C@](Cc2ccccc2)(C(=O)NCc2cccc(Cl)c2)C1=O`, the IC50 in data set [7] was 280 nM.

As for `C[C@H](c1ccccc1)N1C(=O)O[C@](Cc2ccccc2)(C(=O)NCc2ccc(S(C)(=O)=O)cc2)C1=O`, the IC50 in [7] is > 10000 nM.

Consider `C[C@H](c1ccccc1)N1C(=O)O[C@](Cc2ccccc2)(C(=O)N[C@H](C)c2cccc(Cl)c2)C1=O`, for which the IC50 in data set [7] is 400 nM.

On to `COC(=O)[C@@H]1CC2=CC(=O)CC[C@]2(C)[C@@]23O[C@@H]2C[C@@]2(C)[C@@H](CC[C@@]24CCC(=O)O4)[C@H]13` [EPLERENONE], for which the IC50 against Estrogen receptor [8] is > 20000 nM. The concentration for a half-maximal effect (EC50) on Estrogen receptor [9] is > 20000 nM.

`COc1cc(CNC(=O)[C@]2(Cc3ccccc3)C(=O)N(Cc3ccccc3)C(=O)N2C)cc(OC)c1`: the half-inhibitory concentration (IC50) in [7] was > 40000 nM.
